PubChem BioAssay AID624015 (Broad Institute, 2012)

Target: Scavenger receptor class B member 1 (Mus musculus) (UniProt Q61009)
Assay: SR-BI C384S cholesterol efflux blockers – cell-based, ldlA CHO C384S mutant, [3H]cholesterol, powder samples, set 2, mechanism study for SR-BI HDL uptake inhibitor project, dose response (AID 624015)
Settings: [3H]cholesterol efflux to HDL
Outline: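 Assay system: ldlA CHO cells expressing Cys384S-mutant SR-BI, radiolabel-loaded. Incubation: 1 h compound pre-incubation, then 2 h HDL efflux, 37 °C. Buffer or medium: HEPES pH 7.4 buffered medium, FAF-BSA equilibrated. Detection: scintillation counting, medium and cell lysate.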

Sequence of Scavenger receptor class B member 1 (Mus musculus) (Q61009 whole entry, looked up): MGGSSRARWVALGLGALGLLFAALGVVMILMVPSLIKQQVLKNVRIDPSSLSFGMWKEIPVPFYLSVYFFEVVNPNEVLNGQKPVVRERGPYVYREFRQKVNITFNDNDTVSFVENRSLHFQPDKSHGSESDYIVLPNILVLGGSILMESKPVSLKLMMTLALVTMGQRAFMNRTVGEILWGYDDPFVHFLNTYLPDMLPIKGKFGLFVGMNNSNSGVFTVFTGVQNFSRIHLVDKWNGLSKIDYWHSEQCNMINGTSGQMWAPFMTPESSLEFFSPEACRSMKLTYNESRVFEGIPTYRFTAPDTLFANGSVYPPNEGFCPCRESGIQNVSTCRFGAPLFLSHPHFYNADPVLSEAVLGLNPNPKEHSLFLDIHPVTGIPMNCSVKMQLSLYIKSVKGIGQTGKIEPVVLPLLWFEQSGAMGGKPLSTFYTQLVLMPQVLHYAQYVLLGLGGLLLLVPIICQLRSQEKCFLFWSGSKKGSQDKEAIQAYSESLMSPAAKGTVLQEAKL

Structure (SMILES): CC(C)NC(=O)Nc1ccc2c(c1)C(=O)N([C@H](C)CO)C[C@@H](C)[C@H](CN(C)S(=O)(=O)c1ccc(Cl)cc1)O2
- AC50: 0.25 µM
